Source: BindingDB's records for doi:10.1016/s0960-894x(03)00033-7 (Astrazeneca R&D, 2003)
pIC50: −log10 of the molar value.

What was measured:
Mu-type opioid receptor = Mu-type opioid receptor (Homo sapiens, UniProt P35372); test: Inhibition of [125I]Enkephalin binding to human mu opioid receptor from membranes of HEK293 cells
Summary of the method: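 Filter binding on membranes of HEK293 cells overexpressing human mu opioid receptor, measuring displacement of [125I]-Enkephalin. IC50 came from full dose–response curves on purified material, in single determinations.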

[1] = target: Delta-type opioid receptor (Homo sapiens, UniProt P41143); test: ChEBML_145338
Excerpt: Inhibition of [125I]deltorphin binding to human delta opioid receptor from membranes of HEK293 cells

Chain of Delta-type opioid receptor (P41143 whole entry): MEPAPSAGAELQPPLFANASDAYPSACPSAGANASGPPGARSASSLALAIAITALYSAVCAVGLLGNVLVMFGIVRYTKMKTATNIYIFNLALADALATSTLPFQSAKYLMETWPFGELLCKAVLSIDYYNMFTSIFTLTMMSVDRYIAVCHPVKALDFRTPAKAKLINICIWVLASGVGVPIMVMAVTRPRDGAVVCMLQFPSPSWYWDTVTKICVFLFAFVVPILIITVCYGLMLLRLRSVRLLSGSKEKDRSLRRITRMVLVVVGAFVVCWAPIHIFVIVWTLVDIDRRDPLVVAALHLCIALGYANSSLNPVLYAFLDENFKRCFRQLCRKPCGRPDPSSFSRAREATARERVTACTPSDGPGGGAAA
Chain of Mu-type opioid receptor (P35372 whole entry): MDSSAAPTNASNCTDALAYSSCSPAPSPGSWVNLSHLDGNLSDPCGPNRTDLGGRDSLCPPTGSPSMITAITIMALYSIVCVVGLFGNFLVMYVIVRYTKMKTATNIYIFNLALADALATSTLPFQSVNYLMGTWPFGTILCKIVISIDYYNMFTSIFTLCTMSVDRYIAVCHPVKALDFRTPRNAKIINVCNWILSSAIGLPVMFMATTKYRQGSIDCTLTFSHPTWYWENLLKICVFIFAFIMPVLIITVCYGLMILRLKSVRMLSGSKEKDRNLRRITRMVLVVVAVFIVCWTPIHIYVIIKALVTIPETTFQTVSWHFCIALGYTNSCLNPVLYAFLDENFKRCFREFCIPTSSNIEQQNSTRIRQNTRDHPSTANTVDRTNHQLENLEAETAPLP

`O=c1c(-c2ccccc2)cccn1C(CN1CCCC1)c1ccccc1` (configuration not stated) [3-Phenyl-1-(1-phenyl-2-pyrrolidin-1-yl-ethyl)-1H-pyridin-2-one] showed a pIC50 (Mu-type opioid receptor) of under 5.00 and a pIC50 [1] of under 5.00.
